From ChEMBL document CHEMBL1133298, “N1-Arylsulfonyl-N2-(1-aryl)ethyl-3-phenylpropane-1,2-diamines as novel calcimimetics acting on the calcium sensing receptor” (Bioorg Med Chem Lett, 2000)

What follows are compounds tested against T1, Extracellular calcium-sensing receptor (Rattus norvegicus) (UniProt P48442) (assay: Compound was evaluated for accumulation of [3H]- IP in CHO (CaSR) cells expressing rat cloned calcium sensing receptor).
T1 sequence (whole entry): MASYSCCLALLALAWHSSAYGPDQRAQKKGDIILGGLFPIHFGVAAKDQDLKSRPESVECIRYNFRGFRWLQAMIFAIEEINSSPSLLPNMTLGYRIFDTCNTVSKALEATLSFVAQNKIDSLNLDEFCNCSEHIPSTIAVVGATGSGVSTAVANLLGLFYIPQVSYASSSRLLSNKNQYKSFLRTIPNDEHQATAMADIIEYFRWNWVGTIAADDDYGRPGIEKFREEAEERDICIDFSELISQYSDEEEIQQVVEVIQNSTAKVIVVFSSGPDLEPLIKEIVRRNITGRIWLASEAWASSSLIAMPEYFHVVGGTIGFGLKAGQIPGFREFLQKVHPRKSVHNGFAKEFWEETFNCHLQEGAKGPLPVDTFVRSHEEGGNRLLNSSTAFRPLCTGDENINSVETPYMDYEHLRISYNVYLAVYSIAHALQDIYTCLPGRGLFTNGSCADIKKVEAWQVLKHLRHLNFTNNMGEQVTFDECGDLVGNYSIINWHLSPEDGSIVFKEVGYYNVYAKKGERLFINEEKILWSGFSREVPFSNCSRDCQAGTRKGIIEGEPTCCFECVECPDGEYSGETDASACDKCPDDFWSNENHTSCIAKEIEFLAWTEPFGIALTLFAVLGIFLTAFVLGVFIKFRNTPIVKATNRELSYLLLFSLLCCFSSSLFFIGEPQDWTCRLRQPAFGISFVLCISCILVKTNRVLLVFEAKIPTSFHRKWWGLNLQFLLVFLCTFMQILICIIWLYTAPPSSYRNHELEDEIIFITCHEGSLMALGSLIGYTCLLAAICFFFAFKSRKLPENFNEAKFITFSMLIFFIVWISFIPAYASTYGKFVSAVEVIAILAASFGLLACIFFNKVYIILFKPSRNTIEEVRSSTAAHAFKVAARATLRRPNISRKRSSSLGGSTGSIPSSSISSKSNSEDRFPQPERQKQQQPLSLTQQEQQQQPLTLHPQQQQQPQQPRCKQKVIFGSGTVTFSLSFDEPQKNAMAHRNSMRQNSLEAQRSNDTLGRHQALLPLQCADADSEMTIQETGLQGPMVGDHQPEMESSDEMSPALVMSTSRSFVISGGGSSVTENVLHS
Type: functional, cell-based
How it was run: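 CHO cells stably transfected with calcium sensing receptor cloned from rat brain. Grown in basal Ham's F-12 (0.3 mM Ca2+, 0.6 mM Mg2+) and prelabeled overnight with 0.5 µCi/mL myo-[3H]inositol. Drugs were made up at 10 mM in ethanol (stock), diluted in basal medium and tested at 10 µM with 2 mM extracellular Ca2+ at 37 °C. [3H]IP accumulation (phospholipase C activity) is given as % of the maximal response to 10 mM Ca2+, mean ±S.E.M.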

| Structure (SMILES) | Accumulation [%] |
| --- | --- |
| COc1ccc(S(=O)(=O)NC(CNC(C)c2cccc3ccccc23)Cc2ccc3c(c2)OCO3)cc1 (centres undefined) | 47 |
| COc1ccc(S(=O)(=O)NC(CNC(C)c2cccc3ccccc23)Cc2ccccc2OC)cc1 (centres undefined) | 65 |
| CC(NCC(Cc1ccccc1)NS(=O)(=O)c1ccccc1Cl)c1cccc2ccccc12 (centres undefined) | 79 |
| CC(NCC(Cc1ccccc1)NS(=O)(=O)c1ccc(C(F)(F)F)cc1)c1cccc2ccccc12 (centres undefined) | 27 |
| COc1ccc(S(=O)(=O)NC(CNC(C)c2cccc3ccccc23)Cc2ccccc2)cc1OC (centres undefined) | 97 |
| COc1ccc(S(=O)(=O)NC(CNC(C)c2cccc3ccccc23)Cc2ccccc2Cl)cc1 (centres undefined) | 60 |
| CC(NCC(Cc1ccccc1)NS(=O)(=O)c1cccc(Cl)c1)c1cccc2ccccc12 (centres undefined) | 83 |
| COc1ccc(CC(CNC(C)c2cccc3ccccc23)NS(=O)(=O)c2ccc(OC)cc2)cc1 (centres undefined) | 45 |
| COc1ccc(S(=O)(=O)NC(CNC(C)c2cccc3ccccc23)Cc2ccccc2)cc1 (centres undefined) | 80 |
| COc1cccc([C@@H](C)NCCCc2ccccc2Cl)c1 | 106 |

The next lines start with the values.

| Accumulation [%] | Structure (SMILES) |
| --- | --- |
| 36 | COc1cccc(C(C)NCC(Cc2ccccc2)NS(=O)(=O)c2ccc(C)cc2)c1 (centres undefined) |
| 2 | CC(NCC(Cc1ccccc1)NS(=O)(=O)c1ccc(N)cc1)c1ccccc1 (centres undefined) |
| 16 | Cc1ccc(S(=O)(=O)NC(CNC(C)c2ccccc2)Cc2ccccc2)cc1 (centres undefined) |
| 8 | CC(NCC(Cc1ccccc1)NS(=O)(=O)c1ccc([N+](=O)[O-])cc1)c1ccccc1 (centres undefined) |
| 34 | COc1ccc(S(=O)(=O)NC(CNC(C)c2cccc(OC)c2)Cc2ccccc2)cc1 (centres undefined) |
| 68 | Cc1ccc(S(=O)(=O)NC(CNC(C)c2cccc3ccccc23)Cc2ccccc2)cc1 (centres undefined) |
| 78 | CC(NCC(Cc1ccccc1)NS(=O)(=O)c1ccccc1)c1cccc2ccccc12 (centres undefined) |
| 28 | CC(NCC(Cc1ccccc1)NS(=O)(=O)c1ccc([N+](=O)[O-])cc1)c1cccc2ccccc12 (centres undefined) |
| 38 | CC(NCC(Cc1ccccc1)NS(=O)(=O)c1ccc(Cl)cc1)c1cccc2ccccc12 (centres undefined) |
